Assay results published in PubChem BioAssay AID2764 (Sanford-Burnham Center for Chemical Genomics, 2010).
The list shows a part of the results. Calls of active or inactive are those of the source.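 How the source made its calls: active means activation above 40%, taking the highest of four retests; inactive means the rest.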

target: Apelin receptor (Homo sapiens) (UniProt P35414); experiment: APJ activation via beta-arrestin recruitment – cell-based, single concentration, CHO-K1, luminescence, confirmation (AID 2764); conditions: CHO-K1 APJ PathHunter beta-arrestin, at 20 µM, hits give high values;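 further: plate controls were DMSO wells for no effect and apelin-13 at 10 nM for full effect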
In short: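 Assay system: CHO-K1 AGTRL-1 (APJ) PathHunter cells, ProLink-APJ, EA-beta-arrestin fusions; compound dosing: single dose, compounds 20 µM final, 1% DMSO; timing: overnight cell seeding, 90 min compound exposure at 25 °C, 60 min detection; detection: luminescence, enzyme-fragment complementation; measure: % activation, beta-arrestin recruitment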

Apelin receptor (Homo sapiens), sequence (P35414 whole entry, looked up, the tested form may be a part): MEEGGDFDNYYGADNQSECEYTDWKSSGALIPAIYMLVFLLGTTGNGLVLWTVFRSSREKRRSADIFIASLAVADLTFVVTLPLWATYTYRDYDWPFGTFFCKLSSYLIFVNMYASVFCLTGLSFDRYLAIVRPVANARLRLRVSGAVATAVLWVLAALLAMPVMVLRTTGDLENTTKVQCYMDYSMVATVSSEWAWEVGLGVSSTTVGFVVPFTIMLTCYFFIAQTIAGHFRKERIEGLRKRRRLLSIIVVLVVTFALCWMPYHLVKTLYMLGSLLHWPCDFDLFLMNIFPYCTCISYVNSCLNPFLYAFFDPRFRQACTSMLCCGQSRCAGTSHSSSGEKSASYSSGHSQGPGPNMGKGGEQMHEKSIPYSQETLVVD

activation, inactive:
CC1=C/C(=N\OS(=O)(=O)c2ccccc2)C=CC1=O 30.6%
CCC(C)(C)C1CCC(=NNC(=O)c2ccc(Br)o2)CC1 (configuration not stated) 12.3%
O=C(CSc1nc(Nc2ccccc2)nc(N2CCOCC2)n1)Nc1cc(Cl)ccc1O 15.9%
CCOc1cc2[nH]c(=S)n(CCCN3CCCC3=O)c(=O)c2cc1OCC 20.1%
CC(=O)N1CCCc2cc(S(=O)(=O)N3CCCC(C(=O)N4CCN(c5cccc(Cl)c5)CC4)C3)ccc21 (configuration not stated) 27.4%
Cc1ccc2nc(-c3ccc(NC(=O)c4cccnc4)cc3)oc2c1 18.4%
COc1cc(NC(=O)C2=C(C)OCCS2)c(Cl)cc1C(=O)NCCN1CCN(C)CC1 11.7%
Nc1nc(-c2sc3nc4c(cc3c2N)CCCC4)nc(N2CCOCC2)n1 15%
CCCc1ccc(OCc2ccc(C(=O)N/N=C/c3cccc([N+](=O)[O-])c3)o2)c(OC)c1 19.3%
CCCCCCc1cc2cc(-c3nnc(-c4ccccc4)o3)c(=O)oc2cc1O -0.485%
COc1ccc(C(=O)O/N=C(\N)Cc2ccc(Cl)cc2Cl)cc1OC 24.9%
Cc1ccccc1-n1nnc2c(=O)oc3ccccc3c21 7.92%
